Measurements: ChEMBL document CHEMBL2021900, “Discovery of cariprazine (RGH-188): a novel antipsychotic acting on dopamine D3/D2 receptors” (Bioorg Med Chem Lett, 2012)

How the values were obtained:
[1] = Metabolic stability in rat liver microsomes at 2.5 uM measured up to 20 mins; format: ADME, Microsome; settings: read-out: Stability
In short: (§1)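 Compound incubated for up to 20 min with human or rat liver microsomes. Substrate consumption was followed over time; the plot was linear and was analysed by linear regression.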

[2] = Metabolic stability in human liver microsomes at 2.5 uM measured up to 20 mins; format: ADME, Microsome; settings: read-out: Stability; in short: as §1
D(3) dopamine receptor = D(3) dopamine receptor (Rattus norvegicus, UniProt P19020); assay: Displacement of [3H]spiperone from rat recombinant dopamine D3 receptor expressed in Sf9 cells
Chain of D(3) dopamine receptor (P19020 whole entry): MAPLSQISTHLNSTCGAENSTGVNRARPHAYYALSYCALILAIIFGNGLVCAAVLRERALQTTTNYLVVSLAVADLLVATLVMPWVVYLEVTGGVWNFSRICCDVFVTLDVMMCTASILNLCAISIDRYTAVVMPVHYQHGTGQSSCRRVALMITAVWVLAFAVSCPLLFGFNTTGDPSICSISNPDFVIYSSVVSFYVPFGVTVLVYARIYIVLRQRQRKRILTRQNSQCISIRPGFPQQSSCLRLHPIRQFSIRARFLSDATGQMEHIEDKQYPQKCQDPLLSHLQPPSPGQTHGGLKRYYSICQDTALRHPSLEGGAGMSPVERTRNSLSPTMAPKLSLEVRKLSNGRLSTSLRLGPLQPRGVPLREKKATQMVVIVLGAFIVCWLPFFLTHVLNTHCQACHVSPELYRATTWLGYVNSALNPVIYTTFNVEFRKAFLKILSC

Mus musculus = assay: Antipsychotic activity in po dosed CD1 mouse assessed as reduction of apomorphine-induced climbing behaviour administered 1 hr before apomorphine challenge measured after 10 to 16 mins; format: functional
D(2) dopamine receptor = D(2) dopamine receptor (Rattus norvegicus, UniProt P61169); assay: Displacement of [3H]spiperone from dopamine D2 receptor in rat striatal membranes; format: cell membranes, Membrane
Chain of D(2) dopamine receptor (P61169 whole entry): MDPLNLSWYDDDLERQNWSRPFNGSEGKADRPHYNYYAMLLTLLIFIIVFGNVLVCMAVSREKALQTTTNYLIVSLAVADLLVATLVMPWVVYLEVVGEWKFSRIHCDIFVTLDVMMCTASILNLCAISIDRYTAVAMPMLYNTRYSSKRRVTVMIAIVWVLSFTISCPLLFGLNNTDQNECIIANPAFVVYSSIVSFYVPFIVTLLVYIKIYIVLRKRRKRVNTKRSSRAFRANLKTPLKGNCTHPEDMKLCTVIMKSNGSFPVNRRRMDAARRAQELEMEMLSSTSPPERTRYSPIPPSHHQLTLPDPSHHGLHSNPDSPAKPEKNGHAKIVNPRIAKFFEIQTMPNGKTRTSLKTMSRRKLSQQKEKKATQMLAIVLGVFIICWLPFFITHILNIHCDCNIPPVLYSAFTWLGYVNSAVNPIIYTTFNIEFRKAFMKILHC
In short: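 Rat striatal membranes; [3H]spiperone 0.7 nM as radioligand; nonspecific binding defined with (+)-butaclamol. Ki values are means of two to four independent experiments, each with at least six concentrations in duplicate.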

[3] = target: T1, Adrenergic receptor alpha-1 (Rattus norvegicus, UniProt P15823+P23944+P43140); assay: Displacement of [3H]-prazosin from adrenergic alpha-1 receptor in rat cerebral cortical membranes; format: cell membranes, Membrane
T1 sequence (P15823 whole entry): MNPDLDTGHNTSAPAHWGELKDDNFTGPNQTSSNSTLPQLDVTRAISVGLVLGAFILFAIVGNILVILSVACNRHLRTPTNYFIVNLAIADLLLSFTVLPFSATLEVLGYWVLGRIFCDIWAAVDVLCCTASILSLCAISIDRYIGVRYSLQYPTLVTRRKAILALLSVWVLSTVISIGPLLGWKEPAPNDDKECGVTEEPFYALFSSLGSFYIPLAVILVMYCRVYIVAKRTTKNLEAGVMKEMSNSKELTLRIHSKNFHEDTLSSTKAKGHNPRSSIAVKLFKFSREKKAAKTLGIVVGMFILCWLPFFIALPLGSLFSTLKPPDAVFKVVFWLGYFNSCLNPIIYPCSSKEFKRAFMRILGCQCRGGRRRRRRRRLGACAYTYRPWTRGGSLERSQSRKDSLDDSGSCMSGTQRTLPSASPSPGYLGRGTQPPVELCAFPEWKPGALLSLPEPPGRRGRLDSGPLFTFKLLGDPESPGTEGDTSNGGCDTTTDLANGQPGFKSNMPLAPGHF
T1 sequence (P23944 whole entry): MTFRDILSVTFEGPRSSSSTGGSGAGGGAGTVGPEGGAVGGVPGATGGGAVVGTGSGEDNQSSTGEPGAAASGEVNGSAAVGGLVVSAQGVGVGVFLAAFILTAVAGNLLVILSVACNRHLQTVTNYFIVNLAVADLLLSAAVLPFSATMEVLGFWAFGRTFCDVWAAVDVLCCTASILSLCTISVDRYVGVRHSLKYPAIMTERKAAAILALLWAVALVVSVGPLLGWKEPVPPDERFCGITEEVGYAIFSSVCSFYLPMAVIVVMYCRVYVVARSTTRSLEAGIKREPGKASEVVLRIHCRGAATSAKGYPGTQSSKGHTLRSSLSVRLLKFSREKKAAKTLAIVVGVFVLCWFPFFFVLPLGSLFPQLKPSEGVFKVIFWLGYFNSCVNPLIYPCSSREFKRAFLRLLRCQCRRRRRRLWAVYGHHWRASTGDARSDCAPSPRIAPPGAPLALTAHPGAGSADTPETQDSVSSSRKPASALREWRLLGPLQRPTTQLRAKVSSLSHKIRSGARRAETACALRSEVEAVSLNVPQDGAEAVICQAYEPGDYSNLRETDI
T1 sequence (P43140 whole entry): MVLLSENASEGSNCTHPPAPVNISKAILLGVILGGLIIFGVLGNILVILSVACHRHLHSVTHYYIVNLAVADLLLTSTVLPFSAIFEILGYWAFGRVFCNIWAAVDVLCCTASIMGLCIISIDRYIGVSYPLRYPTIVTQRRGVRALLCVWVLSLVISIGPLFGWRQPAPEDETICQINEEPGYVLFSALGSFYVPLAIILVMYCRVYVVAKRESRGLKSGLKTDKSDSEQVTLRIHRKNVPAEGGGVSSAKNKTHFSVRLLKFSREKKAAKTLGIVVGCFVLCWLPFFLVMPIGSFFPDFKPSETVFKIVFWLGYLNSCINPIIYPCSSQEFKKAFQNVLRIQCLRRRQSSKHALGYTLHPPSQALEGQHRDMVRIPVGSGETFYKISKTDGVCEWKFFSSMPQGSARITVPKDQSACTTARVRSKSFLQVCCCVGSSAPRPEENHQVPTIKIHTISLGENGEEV
In short: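 Alpha-1 binding used rat cerebral cortical membranes with [3H]prazosin 0.5 nM, with phentolamine defining nonspecific binding. Ki values are means of two to four independent experiments, each with at least six concentrations in duplicate.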

Rattus norvegicus [4] = organism: Rattus norvegicus; assay: Selectivity ratio of Ki for adrenergic alpha-1 receptor in rat cerebral cortical membranes to Ki for rat recombinant dopamine D3 receptor; format: cell membranes; settings: Membrane
Rattus norvegicus [5] = assay: Induction of catalepsy in po dosed rat; format: organism-based; settings: in vivo
[6] = Tmax in rat brain; format: ADME, tissue-based
[7] = Apparent terminal half life in iv or po dosed rat; format: ADME, organism-based; settings: in vivo, read-out: betat1/2(app) (converted)
[8] = Ratio of drug level in brain to plasma in iv or po dosed rat; format: ADME, organism-based; settings: read-out: BPR
D(1B) dopamine receptor = D(1B) dopamine receptor (Homo sapiens, UniProt P21918); assay: Binding affinity to human dopamine D5 receptor
Chain of D(1B) dopamine receptor (P21918 whole entry): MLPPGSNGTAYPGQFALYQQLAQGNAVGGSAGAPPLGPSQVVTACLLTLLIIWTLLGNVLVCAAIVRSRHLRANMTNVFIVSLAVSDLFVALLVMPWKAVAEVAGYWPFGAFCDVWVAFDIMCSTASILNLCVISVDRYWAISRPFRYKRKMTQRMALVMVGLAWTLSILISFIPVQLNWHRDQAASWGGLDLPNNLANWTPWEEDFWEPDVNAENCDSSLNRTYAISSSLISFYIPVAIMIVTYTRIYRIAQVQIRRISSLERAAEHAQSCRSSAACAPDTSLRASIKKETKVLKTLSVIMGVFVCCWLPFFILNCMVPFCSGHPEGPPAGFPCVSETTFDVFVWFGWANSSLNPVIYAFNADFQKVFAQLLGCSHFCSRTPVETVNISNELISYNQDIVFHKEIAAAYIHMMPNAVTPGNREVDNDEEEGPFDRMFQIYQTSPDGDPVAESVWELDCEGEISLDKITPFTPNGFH

[9] = Binding affinity to human dopamine D4.2 receptor
D(1A) dopamine receptor = D(1A) dopamine receptor (Rattus norvegicus, UniProt P18901); assay: Binding affinity to rat dopamine D1 receptor
Chain of D(1A) dopamine receptor (P18901 whole entry): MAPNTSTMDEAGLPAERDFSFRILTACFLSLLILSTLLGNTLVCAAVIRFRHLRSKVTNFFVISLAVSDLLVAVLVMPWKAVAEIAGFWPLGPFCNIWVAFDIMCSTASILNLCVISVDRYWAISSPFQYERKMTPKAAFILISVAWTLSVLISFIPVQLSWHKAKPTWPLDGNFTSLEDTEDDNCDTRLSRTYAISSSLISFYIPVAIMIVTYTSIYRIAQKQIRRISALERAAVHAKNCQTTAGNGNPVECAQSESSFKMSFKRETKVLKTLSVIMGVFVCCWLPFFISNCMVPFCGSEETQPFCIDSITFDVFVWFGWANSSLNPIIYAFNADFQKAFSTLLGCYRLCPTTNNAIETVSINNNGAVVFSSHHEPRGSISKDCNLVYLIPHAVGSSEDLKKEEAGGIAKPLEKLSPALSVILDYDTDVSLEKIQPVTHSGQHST

[10] = Oral bioavailability in rat; format: ADME, organism-based; settings: in vivo
[11] = Cmax in rat; format: ADME, organism-based; settings: in vivo

Row | Structure (SMILES) | IC50 (D(3) dopamine receptor) [nM] | ED50 (Mus musculus) [mg/kg] | IC50 (D(2) dopamine receptor) [nM] | Ki [3] [nM] | Ratio Ki (Rattus norvegicus [4]) | Ki (D(3) dopamine receptor) [nM] | Ki (D(2) dopamine receptor) [nM] | other results
1 | CN(C)C(=O)N[C@H]1CC[C@H](CCN2CCN(c3cc(Cl)cc(Cl)c3)CC2)CC1 | – | – | – | – | – | – | – | remaining at 20 min, 2.5 µM [1]: 73%; remaining at 20 min, 2.5 µM [2]: 58%
2 | CCOC(=O)N[C@H]1CC[C@H](CCN2CCN(Cc3cccc(C(F)(F)F)c3)CC2)CC1 | 5.1 | 5.37 | 25 | – | – | – | – | –
3 | CC(=O)N[C@H]1CC[C@H](CCN2CCN(c3cccc(Cl)c3Cl)CC2)CC1 | 0.29 | 0.17 | 2.3 | – | – | – | – | –
4 | CN(C)C(=O)N[C@H]1CC[C@H](CCN2CCN(c3ccc(Cl)cc3Cl)CC2)CC1 | – | – | – | 156 | 28.9 | 5.4 | 106 | –
5 | CS(=O)(=O)N[C@H]1CC[C@H](CCN2CCN(Cc3cccc(C(F)(F)F)c3)CC2)CC1 | 11 | 1.34 | 158 | – | – | – | – | –
6 | CCNC(=O)N[C@H]1CC[C@H](CCN2CCN(c3cccc(Cl)c3Cl)CC2)CC1 | 0.34 | 0.38 | 16.9 | – | – | – | – | –
7 | CN(C)C(=O)N[C@H]1CC[C@H](CCN2CCN(c3cc(Cl)ccc3Cl)CC2)CC1 | – | – | – | 34.9 | 52.8 | 0.66 | 8.2 | –
8 | CN(C)C(=O)N[C@H]1CC[C@H](CCN2CCN(c3cccc(Cl)c3Cl)CC2)CC1.Cl [CARIPRAZINE HYDROCHLORIDE] | – | – | […] | 214 | – | – | – | MED (Rattus norvegicus [5]): > 85 mg/kg; Tmax [6]: 0.5 h; half-life [7]: 2 h; Kp [8]: 7.6; IC50 (D(1B) dopamine receptor): > 1000 nM; remaining at 20 min, 2.5 µM [1]: 93%; IC50 [9]: > 1000 nM; IC50 (D(1A) dopamine receptor): > 1000 nM; remaining at 20 min, 2.5 µM [2]: 96%; bioavailability [10]: 52%; Cmax [11]: 91 ng/mL
9 | CC(=O)N[C@H]1CC[C@H](CCN2CCN(c3cc(C#N)cc(C(F)(F)F)c3)CC2)CC1 | 1.9 | 1.54 | 143 | – | – | – | – | –
10 | CN(C)C(=O)N[C@H]1CC[C@H](CCN2CCN(c3ccc(Cl)c(Cl)c3)CC2)CC1 | – | – | – | 29.6 | 8.9 | 3.3 | 110 | –
